Measured values as given in ChEMBL document CHEMBL1146113, “Synthesis and SAR of heteroaryl-phenyl-substituted pyrazole derivatives as highly selective and potent canine COX-2 inhibitors” (Bioorg Med Chem Lett, 2006).
Each block holds one molecule with its values, some of them ahead of it.

Experiments:
[1] = species: Canis lupus familiaris; assay: Selectivity for COX2 over COX1
[2] = biological target: T1, Cyclooxygenase-2 (Canis lupus familiaris, UniProt Q8SPQ9); assay: Inhibition of COX2 in canine whole blood; format: tissue-based
T1 sequence (Q8SPQ9 whole entry): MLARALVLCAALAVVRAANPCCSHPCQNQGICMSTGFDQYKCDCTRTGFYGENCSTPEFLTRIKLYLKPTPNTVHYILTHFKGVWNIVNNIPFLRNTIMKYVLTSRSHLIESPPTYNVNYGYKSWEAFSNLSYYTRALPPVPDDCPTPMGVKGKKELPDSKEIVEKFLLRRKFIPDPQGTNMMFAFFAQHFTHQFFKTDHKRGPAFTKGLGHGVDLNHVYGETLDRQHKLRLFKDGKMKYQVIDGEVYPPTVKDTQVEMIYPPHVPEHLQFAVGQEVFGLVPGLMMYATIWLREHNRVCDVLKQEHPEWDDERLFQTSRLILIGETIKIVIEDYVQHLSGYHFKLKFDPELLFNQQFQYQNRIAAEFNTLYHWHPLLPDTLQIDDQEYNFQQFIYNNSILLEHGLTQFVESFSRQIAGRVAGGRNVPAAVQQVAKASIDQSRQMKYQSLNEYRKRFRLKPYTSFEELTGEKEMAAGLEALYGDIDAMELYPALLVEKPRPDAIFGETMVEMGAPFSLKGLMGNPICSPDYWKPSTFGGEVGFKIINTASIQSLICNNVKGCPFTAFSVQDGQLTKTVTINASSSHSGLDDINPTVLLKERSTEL
Procedure, shortened: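 Heparinized canine whole blood incubated overnight at 37 °C with drug plus LPS to stimulate PGE2. LPS-only controls gave maximum PGE2 and vehicle-only controls gave background. EDTA (0.3% final) then added and plasma collected and frozen. PGE2 measured by EIA, with samples diluted 1/1000.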

[3] = biological target: T2, Prostaglandin G/H synthase 1 (Canis lupus familiaris, UniProt Q8HZR1); assay: Inhibition of COX1 in canine whole blood
T2 sequence (Q8HZR1 whole entry): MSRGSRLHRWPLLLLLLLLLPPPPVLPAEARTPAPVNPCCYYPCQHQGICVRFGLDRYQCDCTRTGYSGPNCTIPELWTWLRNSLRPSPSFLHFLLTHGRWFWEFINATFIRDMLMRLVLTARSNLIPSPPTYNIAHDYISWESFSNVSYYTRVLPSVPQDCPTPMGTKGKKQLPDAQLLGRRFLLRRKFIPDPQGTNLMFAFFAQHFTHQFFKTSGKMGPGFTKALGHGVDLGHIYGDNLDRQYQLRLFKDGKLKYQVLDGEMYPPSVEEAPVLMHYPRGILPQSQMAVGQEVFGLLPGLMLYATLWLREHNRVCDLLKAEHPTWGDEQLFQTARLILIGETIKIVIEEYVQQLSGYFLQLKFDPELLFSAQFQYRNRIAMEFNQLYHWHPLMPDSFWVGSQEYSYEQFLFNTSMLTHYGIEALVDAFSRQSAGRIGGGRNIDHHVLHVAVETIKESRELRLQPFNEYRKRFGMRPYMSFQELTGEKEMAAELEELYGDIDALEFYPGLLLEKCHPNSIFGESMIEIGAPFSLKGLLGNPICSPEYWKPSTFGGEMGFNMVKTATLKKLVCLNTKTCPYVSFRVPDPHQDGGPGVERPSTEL
Procedure, shortened: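 Canine whole blood incubated with drug for 1 h at 37 °C, with drug-free samples as maximum TXB2 controls. EDTA (0.3% final) then added and serum collected and frozen. COX-1 activity read as TXB2 production by EIA, with samples diluted 1/10,000.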

[4] = Half life in dog; format: ADME, organism-based, Canis lupus familiaris; settings: in vivo
[5] = Oral bioavailability in dog; format: ADME, organism-based, Canis lupus familiaris; settings: in vivo

SMILES: CS(=O)(=O)c1ccc(-n2nc(C(F)(F)F)cc2-c2ccc(-c3cscn3)cc2F)nc1
Ratio IC50 [1]: 78
IC50 [2]: 290 nM
IC50 [3]: 22700 nM

SMILES: Cc1cc(-c2cc(C(F)(F)F)nn2-c2ccc(S(C)(=O)=O)cn2)ccc1-c1cscn1
Ratio IC50 [1]: 172
IC50 [2]: 90 nM
IC50 [3]: 15500 nM

SMILES: CS(=O)(=O)c1ccc(-n2nc(C(F)(F)F)cc2-c2ccc(-c3cscn3)c(Cl)c2)nc1
Ratio IC50 [1]: > 320
IC50 [2]: < 50 nM
IC50 [3]: 16000 nM

SMILES: CS(=O)(=O)c1ccc(-n2nc(C(F)(F)F)cc2-c2ccc(-c3cscn3)cc2)nc1
Ratio IC50 [1]: > 313
IC50 [2]: 160 nM
IC50 [3]: > 50000 nM

SMILES: Cc1scnc1-c1ccc(-c2cc(C(F)(F)F)nn2-c2ccc(S(C)(=O)=O)cn2)cc1
IC50 [2]: > 500 nM

SMILES: CS(=O)(=O)c1ccc(-n2nc(C(F)(F)F)cc2-c2cccc(-c3cscn3)c2)nc1
IC50 [2]: > 500 nM

SMILES: Cc1cc(-c2cc(C(F)F)nn2-c2ccc(S(C)(=O)=O)cn2)ccc1-c1cscn1
Ratio IC50 [1]: 200
IC50 [2]: 19 nM
IC50 [3]: 3800 nM

SMILES: COC(=O)c1cc(-c2cc(C(F)(F)F)nn2-c2ccc(S(C)(=O)=O)cn2)ccc1-c1ccco1
IC50 [2]: > 500 nM

SMILES: CS(=O)(=O)c1ccc(-n2nc(C(F)(F)F)cc2-c2ccc(-c3cncs3)cc2)nc1
Ratio IC50 [1]: 15
IC50 [2]: 180 nM
IC50 [3]: 2700 nM

SMILES: CS(=O)(=O)c1ccc(-n2nc(C(F)(F)F)cc2-c2ccc(-c3ccco3)c(C(N)=O)c2)nc1
Ratio IC50 [1]: 4.9
IC50 [2]: 410 nM
IC50 [3]: 2000 nM

SMILES: Cc1cc(-c2cc(C(F)(F)F)nn2-c2ccc(S(C)(=O)=O)cn2)ccc1-c1cocn1
Ratio IC50 [1]: 487
IC50 [2]: 30 nM
IC50 [3]: 12700 nM

SMILES: CS(=O)(=O)c1ccc(-n2nc(C(F)(F)F)cc2-c2ccc(-c3ccco3)c(C#N)c2)nc1
Ratio IC50 [1]: 154
IC50 [2]: 13 nM
IC50 [3]: 2000 nM

SMILES: Cc1cc(-c2cc(C(F)(F)F)nn2-c2ccc(S(C)(=O)=O)cn2)ccc1-c1ncco1
Ratio IC50 [1]: 171
IC50 [2]: 65 nM
IC50 [3]: 11100 nM

SMILES: CS(=O)(=O)c1ccc(-n2nc(C(F)(F)F)cc2-c2ccc(-c3nccs3)cc2)nc1
Ratio IC50 [1]: 238
IC50 [2]: 210 nM
IC50 [3]: 50000 nM

SMILES: CS(=O)(=O)c1ccc(-n2nc(C(F)(F)F)cc2-c2ccc(-c3nccs3)c(C#N)c2)nc1
Ratio IC50 [1]: 212
IC50 [2]: 110 nM
IC50 [3]: 23400 nM

Results, then the molecule that gave them:

Ratio IC50 [1]: 558
IC50 [2]: 50 nM
IC50 [3]: 27900 nM
SMILES: CS(=O)(=O)c1ccc(-n2nc(C(F)(F)F)cc2-c2ccc(-c3ccco3)c(F)c2)nc1

Ratio IC50 [1]: 92
IC50 [2]: 130 nM
IC50 [3]: 12000 nM
SMILES: CS(=O)(=O)c1ccc(-n2nc(C(F)F)cc2-c2ccc(-c3ccco3)cc2)nc1

Ratio IC50 [1]: 83
IC50 [2]: 60 nM
IC50 [3]: 5000 nM
SMILES: CS(=O)(=O)c1ccc(-n2nc(C(F)F)cc2-c2ccc(-c3ccco3)c(F)c2)nc1

Ratio IC50 [1]: 550
IC50 [2]: 10 nM
IC50 [3]: 5500 nM
SMILES: CS(=O)(=O)c1ccc(-n2nc(C(F)F)cc2-c2ccc(-c3ccco3)c(Cl)c2)nc1

Ratio IC50 [1]: 340
IC50 [2]: 10 nM
IC50 [3]: 3400 nM
SMILES: Cc1cc(-c2cc(C(F)(F)F)nn2-c2ccc(S(C)(=O)=O)cn2)ccc1-c1ccco1

Ratio IC50 [1]: 759
IC50 [2]: 20 nM
IC50 [3]: 18200 nM
SMILES: CS(=O)(=O)c1ccc(-n2nc(C(F)(F)F)cc2-c2ccc(-c3ccco3)cc2)nc1

Ratio IC50 [1]: > 4170
IC50 [2]: 12 nM
half-life [4]: 16.4 h
bioavailability [5]: 34%
IC50 [3]: > 50000 nM
SMILES: CS(=O)(=O)c1ccc(-n2nc(C(F)(F)F)cc2-c2ccc(-c3ccco3)c(Cl)c2)nc1
